Assay results published in ChEMBL document CHEMBL1135742, “Modification of the structure of a metallopeptide: synthesis and biological evaluation of (111)In-labeled DOTA-conjugated rhenium-cyclized alpha-MSH analogues” (J Med Chem, 2002).

Experiments:
Format in all cases: functional, organism-based
Mus musculus [1] = species on record: Mus musculus; assay: Radioactivity uptake in the spleen was expressed as a percentage of the injected radioactive dose per gram of tissue (% ID/g) in B16/F1 Murine Melanoma-Bearing C57 Mice at 24 h
In short: (§1)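 C57 BL/6 female mice (7–8 weeks) carried B16/F1 tumours from 1×10^6 cells given s.c. in the right flank; tumours were ~500 mg at 9–10 days. Each mouse received […] of HPLC-purified, neutralized 111In-DOTA peptide via the tail vein. Mice were killed at 0.5, 2, 4 or 24 h pi. Tissues were weighed and γ-counted, expressed as % ID/g; ratios were tumor/tissue % ID/g.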

Mus musculus [2] = species on record: Mus musculus; assay: Radioactivity uptake in the pancreas was expressed as a percentage of the injected radioactive dose per gram of tissue (% ID/g) in B16/F1 Murine Melanoma-Bearing C57 Mice at 24 h; in short: as §1
Mus musculus [3] = species on record: Mus musculus; assay: Radioactivity uptake in the kidneys was expressed as a percentage of the injected radioactive dose per gram of tissue (% ID/g) in B16/F1 Murine Melanoma-Bearing C57 Mice at 2 h; settings: Kidney; in short: as §1
Mus musculus [4] = species on record: Mus musculus; assay: Uptake Ratio of Tumor/blood (each in % ID/g) in B16/F1 Murine Melanoma-Bearing C57 Mice at 0.5 h; in short: as §1
Mus musculus [5] = species on record: Mus musculus; assay: Radioactivity uptake in the lungs was expressed as a percentage of the injected radioactive dose per gram of tissue (% ID/g) in B16/F1 Murine Melanoma-Bearing C57 Mice at 24 h; settings: Lung; in short: as §1
Mus musculus [6] = species on record: Mus musculus; assay: Radioactivity uptake in the lungs was expressed as a percentage of the injected radioactive dose per gram of tissue (% ID/g) in B16/F1 Murine Melanoma-Bearing C57 Mice at 4 h; settings: Lung; in short: as §1
Mus musculus [7] = species on record: Mus musculus; assay: Radioactivity uptake in the pancreas was expressed as a percentage of the injected radioactive dose per gram of tissue (% ID/g) in B16/F1 Murine Melanoma-Bearing C57 Mice at 4 h; in short: as §1
Mus musculus [8] = species on record: Mus musculus; assay: Uptake Ratio of Tumor/lungs (each in % ID/g) in B16/F1 Murine Melanoma-Bearing C57 Mice at 0.5 h
In short: (§2)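 Female C57 BL/6 mice, 7–8 weeks old, carried subcutaneous right-flank B16/F1 tumors from 1×10^6 cells and were used 9–10 days later at ~500 mg tumor weight. Each received […] of HPLC-purified, pH-neutralized ¹¹¹In-DOTA peptide by tail vein. Tumor and organs were excised at the stated time, weighed and γ-counted. Each tissue was taken as % ID/g, and tumor/normal-tissue ratios were formed from these values.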

Mus musculus [9] = species on record: Mus musculus; assay: Uptake Ratio of Tumor/muscle (each in % ID/g) in B16/F1 Murine Melanoma-Bearing C57 Mice at 0.5 h; settings: Muscle tissue; in short: as §2
Mus musculus [10] = species on record: Mus musculus; assay: Radioactivity uptake in the muscle was expressed as a percentage of the injected radioactive dose per gram of tissue (% ID/g) in B16/F1 Murine Melanoma-Bearing C57 Mice at 2 h; in short: as §1
Mus musculus [11] = species on record: Mus musculus; assay: Uptake Ratio of Tumor/lungs (each in % ID/g) in B16/F1 Murine Melanoma-Bearing C57 Mice at 24 h; in short: as §2
Mus musculus [12] = species on record: Mus musculus; assay: Uptake Ratio of Tumor/kidneys (each in % ID/g) in B16/F1 Murine Melanoma-Bearing C57 Mice at 4 h; settings: Kidney; in short: as §1
Mus musculus [13] = species on record: Mus musculus; assay: Radioactivity uptake in the heart was expressed as a percentage of the injected radioactive dose per gram of tissue (% ID/g) in B16/F1 Murine Melanoma-Bearing C57 Mice at 2 h; in short: as §1
Mus musculus [14] = species on record: Mus musculus; assay: Radioactivity uptake in the tumor was expressed as a percentage of the injected radioactive dose per gram of tissue (% ID/g) in B16/F1 Murine Melanoma-Bearing C57 Mice at 24 h; in short: as §1
Mus musculus [15] = species on record: Mus musculus; assay: Radioactivity uptake in the kidneys was expressed as a percentage of the injected radioactive dose per gram of tissue (% ID/g) in B16/F1 Murine Melanoma-Bearing C57 Mice at 4 h; settings: Kidney; in short: as §1
Mus musculus [16] = species on record: Mus musculus; assay: Radioactivity uptake in the muscle was expressed as a percentage of the injected radioactive dose per gram of tissue (% ID/g) in B16/F1 Murine Melanoma-Bearing C57 Mice at 4 h; in short: as §1
Mus musculus [17] = species on record: Mus musculus; assay: Uptake Ratio of Tumor/liver (each in % ID/g) in B16/F1 Murine Melanoma-Bearing C57 Mice at 2 h; in short: as §1
Mus musculus [18] = species on record: Mus musculus; assay: Uptake Ratio of Tumor/lungs (each in % ID/g) in B16/F1 Murine Melanoma-Bearing C57 Mice at 2 h; in short: as §2
Mus musculus [19] = species on record: Mus musculus; assay: Radioactivity uptake in the heart was expressed as a percentage of the injected radioactive dose per gram of tissue (% ID/g) in B16/F1 Murine Melanoma-Bearing C57 Mice at 24 h; in short: as §1
Mus musculus [20] = species on record: Mus musculus; assay: Radioactivity uptake in the liver was expressed as a percentage of the injected radioactive dose per gram of tissue (% ID/g) in B16/F1 Murine Melanoma-Bearing C57 Mice at 4 h; in short: as §1
Mus musculus [21] = species on record: Mus musculus; assay: Radioactivity uptake in the spleen was expressed as a percentage of the injected radioactive dose per gram of tissue (% ID/g) in B16/F1 Murine Melanoma-Bearing C57 Mice at 2 h; in short: as §1
Mus musculus [22] = species on record: Mus musculus; assay: Radioactivity uptake in the liver was expressed as a percentage of the injected radioactive dose per gram of tissue (% ID/g) in B16/F1 Murine Melanoma-Bearing C57 Mice at 0.5 h; in short: as §1
Mus musculus [23] = species on record: Mus musculus; assay: Uptake Ratio of Tumor/muscle (each in % ID/g) in B16/F1 Murine Melanoma-Bearing C57 Mice at 4 h; settings: Muscle tissue; in short: as §2
Mus musculus [24] = species on record: Mus musculus; assay: Radioactivity uptake in the pancreas was expressed as a percentage of the injected radioactive dose per gram of tissue (% ID/g) in B16/F1 Murine Melanoma-Bearing C57 Mice at 2 h; in short: as §1
Mus musculus [25] = species on record: Mus musculus; assay: Radioactivity uptake in the muscle was expressed as a percentage of the injected radioactive dose per gram of tissue (% ID/g) in B16/F1 Murine Melanoma-Bearing C57 Mice at 24 h; in short: as §1
Mus musculus [26] = species on record: Mus musculus; assay: Radioactivity uptake in the heart was expressed as a percentage of the injected radioactive dose per gram of tissue (% ID/g) in B16/F1 Murine Melanoma-Bearing C57 Mice at 0.5 h; in short: as §1
Mus musculus [27] = species on record: Mus musculus; assay: Radioactivity uptake in the lungs was expressed as a percentage of the injected radioactive dose per gram of tissue (% ID/g) in B16/F1 Murine Melanoma-Bearing C57 Mice at 2 h; settings: Lung; in short: as §1
Mus musculus [28] = species on record: Mus musculus; assay: Uptake Ratio of Tumor/kidneys (each in % ID/g) in B16/F1 Murine Melanoma-Bearing C57 Mice at 0.5 h; settings: Kidney; in short: as §1
Mus musculus [29] = species on record: Mus musculus; assay: Uptake Ratio of Tumor/blood (each in % ID/g) in B16/F1 Murine Melanoma-Bearing C57 Mice at 4 h; in short: as §1
Mus musculus [30] = species on record: Mus musculus; assay: Radioactivity uptake in the kidneys was expressed as a percentage of the injected radioactive dose per gram of tissue (% ID/g) in B16/F1 Murine Melanoma-Bearing C57 Mice at 0.5 h; settings: Kidney; in short: as §1
Mus musculus [31] = species on record: Mus musculus; assay: Radioactivity uptake in the tumor was expressed as a percentage of the injected radioactive dose per gram of tissue (% ID/g) in B16/F1 Murine Melanoma-Bearing C57 Mice at 2 h; in short: as §1
Mus musculus [32] = species on record: Mus musculus; assay: Radioactivity uptake in the tumor was expressed as a percentage of the injected radioactive dose per gram of tissue (% ID/g) in B16/F1 Murine Melanoma-Bearing C57 Mice at 4 h; in short: as §1
Mus musculus [33] = species on record: Mus musculus; assay: Radioactivity uptake in the kidneys was expressed as a percentage of the injected radioactive dose per gram of tissue (% ID/g) in B16/F1 Murine Melanoma-Bearing C57 Mice at 24 h; settings: Kidney; in short: as §1

Row | Substance | ID/g (Mus musculus [1]) | ID/g (Mus musculus [2]) | ID/g (Mus musculus [3]) | Uptake ratio (Mus musculus [4]) | ID/g (Mus musculus [5]) | ID/g (Mus musculus [6]) | ID/g (Mus musculus [7]) | Uptake ratio (Mus musculus [8]) | Uptake ratio (Mus musculus [9]) | ID/g (Mus musculus [10]) | Uptake ratio (Mus musculus [11]) | Uptake ratio (Mus musculus [12]) | ID/g (Mus musculus [13]) | ID/g (Mus musculus [14]) | ID/g (Mus musculus [15]) | ID/g (Mus musculus [16]) | Uptake ratio (Mus musculus [17]) | Uptake ratio (Mus musculus [18]) | ID/g (Mus musculus [19]) | ID/g (Mus musculus [20]) | other results
1 | Ac-Lys(DOTA)-ReCCEHdFRWCKPV-NH2 | 0.21% | 0.18% | 18.4% | 3.8 | 0.14% | 0.18% | 0.057% | 4.7 | 17.6 | 0.02% | 22.9 | 0.28 | 0.08% | 3.54% | 19% | 0.017% | 33.3 | 48.6 | 0.13% | 0.29% | ID/g (Mus musculus [21]): 0.11%; ID/g (Mus musculus [22]): 0.66%; Uptake ratio (Mus musculus [23]): 3400; ID/g (Mus musculus [24]): 0.074%; ID/g (Mus musculus [25]): 0.11%; ID/g (Mus musculus [26]): 0.86%; ID/g (Mus musculus [27]): 0.18%; Uptake ratio (Mus musculus [28]): 0.3; Uptake ratio (Mus musculus [29]): 88.7; ID/g (Mus musculus [30]): 23.4%; ID/g (Mus musculus [31]): 8.15%; ID/g (Mus musculus [32]): 6.01%; ID/g (Mus musculus [33]): 13.4%
2 | DOTA-ReCCEHdFRWCKPV-NH2 | 0.14% | 0.027% | 8.98% | 6.9 | 0.06% | 0.11% | 0.043% | 6.6 | 27.8 | 0.047% | 169 | 1.1 | 0.066% | 4.86% | 9.27% | 0.093% | 49.9 | 69.4 | 0.13% | 0.2% | ID/g (Mus musculus [21]): 0.09%; ID/g (Mus musculus [22]): 0.59%; Uptake ratio (Mus musculus [23]): 159; ID/g (Mus musculus [24]): 0.048%; ID/g (Mus musculus [25]): 0.031%; ID/g (Mus musculus [26]): 0.72%; ID/g (Mus musculus [27]): 0.18%; Uptake ratio (Mus musculus [28]): 0.85; Uptake ratio (Mus musculus [29]): 490; ID/g (Mus musculus [30]): 13%; ID/g (Mus musculus [31]): 11.4%; ID/g (Mus musculus [32]): 9.46%; ID/g (Mus musculus [33]): 5.64%
3 | DOTA-ReCCEHdFRWCKPV-OH | 0.22% | 0.064% | 8.8% | 6.9 | 0.11% | 0.1% | 0.074% | 9 | 27.9 | 0.054% | 85.1 | 1.1 | 0.058% | 3.14% | 8.7% | 0.035% | 63 | 52.8 | 0.15% | 0.14% | ID/g (Mus musculus [21]): 0.2%; ID/g (Mus musculus [22]): 0.45%; Uptake ratio (Mus musculus [23]): 277; ID/g (Mus musculus [24]): 0.03%; ID/g (Mus musculus [25]): 0.14%; ID/g (Mus musculus [26]): 0.68%; ID/g (Mus musculus [27]): 0.18%; Uptake ratio (Mus musculus [28]): 0.95; Uptake ratio (Mus musculus [29]): 200; ID/g (Mus musculus [30]): 11.5%; ID/g (Mus musculus [31]): 9.19%; ID/g (Mus musculus [32]): 9.27%; ID/g (Mus musculus [33]): 7.35%
4 | DOTA-ReCCEHdFRWCKPVD-OH | 0.043% | 0.017% | 8.07% | 6.8 | 0.035% | 0.097% | 0.031% | 7.8 | 38.2 | 0.13% | 105 | 0.91 | 0.07% | 2.48% | 8.13% | 0.047% | 51.3 | 56.6 | 0.017% | 0.16% | ID/g (Mus musculus [21]): 0.23%; ID/g (Mus musculus [22]): 0.43%; Uptake ratio (Mus musculus [23]): 156; ID/g (Mus musculus [24]): 0.029%; ID/g (Mus musculus [25]): 0.082%; ID/g (Mus musculus [26]): 0.44%; ID/g (Mus musculus [27]): 0.16%; Uptake ratio (Mus musculus [28]): 0.78; Uptake ratio (Mus musculus [29]): 199; ID/g (Mus musculus [30]): 11.5%; ID/g (Mus musculus [31]): 8.29%; ID/g (Mus musculus [32]): 7.32%; ID/g (Mus musculus [33]): 6.28%
